Source: ChEMBL document CHEMBL1156517, “Targeting thyroid hormone receptor-beta agonists to the liver reduces cholesterol and triglycerides and improves the therapeutic index” (Proc Natl Acad Sci U S A, 2007)
The source made the active and inactive calls. The calls are words filed in the database; no cut-off is given here.

Columns and labels:
Rattus norvegicus [1] = assay: Toxicity in Sprague-Dawley rat assessed as suppression of thyroid hormone axis measured by decrease in total […]-L-thyronine level at 30 mg/kg/day, po for 7 days; format: organism-based; parameters: route oral; conditions: in vivo, 168 h
Rattus norvegicus [2] = assay: Effect on fasting blood glucose level in Sprague-Dawley rat at 650 ug/kg/day, sc after 8 days by oral glucose tolerance test; format: functional
Rattus norvegicus [3] = species on record: Rattus norvegicus; assay: Reduction in plasma cholesterol level in cholesterol fed Sprague-Dawley rat; format: functional
Rattus norvegicus [4] = assay: Toxicity in Sprague-Dawley rat assessed as suppression of thyroid hormone axis measured by decrease in total […]-L-thyronine level at 300 mg/kg/day, po for 7 days; format: organism-based; parameters: route oral; conditions: in vivo, 168 h
Rattus norvegicus [5] = assay: Effect on LDLR mRNA expression in po dosed Sprague-Dawley rat liver; format: functional, organism-based; conditions: TDE = time-dependent effect
Rattus norvegicus [6] = assay: Effect on plasma fatty acid level in Sprague-Dawley rat at 650 ug/kg/day, sc after 8 days; format: functional
Rattus norvegicus [7] = assay: Toxicity in Sprague-Dawley rat assessed as suppression of thyroid hormone axis measured by decrease in total 3,5,3',5'-tetraiodo-L-thyronine level at 1000 mg/kg/day, po for 7 days; format: organism-based; parameters: route oral; conditions: in vivo, 168 h
Rattus norvegicus [8] = assay: Effect on TSH-beta mRNA expression in po dosed Sprague-Dawley rat pituitary gland; format: functional, organism-based; conditions: TDE = time-dependent effect
Rattus norvegicus [9] = assay: Toxicity in Sprague-Dawley rat assessed as suppression of thyroid hormone axis measured by decrease in serum TSH level at 30 mg/kg/day, po for 7 days relative to control; format: organism-based; parameters: route oral; conditions: in vivo, 168 h
Rattus norvegicus [10] = assay: Toxicity in Sprague-Dawley rat assessed as suppression of thyroid hormone axis measured by decrease in total 3,5,3',5'-tetraiodo-L-thyronine level at 3 mg/kg/day, po for 7 days; format: organism-based; parameters: route oral; conditions: in vivo, 168 h
Mus musculus [11] = assay: Effect on hepatic LDLR mRNA level in LDLR deficient C57BL/6 mouse at 0.5 mg/kg/day once daily for 7 days; format: functional
Rattus norvegicus [12] = assay: Effect on MHCbeta mRNA expression in po dosed Sprague-Dawley rat heart; format: functional, organism-based; conditions: TDE = time-dependent effect
Rattus norvegicus [13] = assay: Effect on food intake in Sprague-Dawley rat at 650 ug/kg/day, sc after 8 days; format: functional
Rattus norvegicus [14] = assay: Toxicity in Sprague-Dawley rat assessed as suppression of thyroid hormone axis measured by decrease in TSH-beta mRNA level at 1000 mg/kg/day, po for 7 days relative to control; format: organism-based; parameters: route oral; conditions: in vivo, 168 h
Rattus norvegicus [15] = assay: Effect on UCP3 mRNA expression in po dosed Sprague-Dawley rat muscle; format: functional, organism-based; conditions: Muscle tissue, TDE = time-dependent effect
Rattus norvegicus [16] = assay: Effect on SREBP-1c mRNA expression in po dosed Sprague-Dawley rat liver; format: functional, organism-based; conditions: TDE = time-dependent effect
Rattus norvegicus [17] = assay: Effect on type 1 iodothyronine deiodinase mRNA expression in po dosed Sprague-Dawley rat thyroid gland; format: functional, organism-based; conditions: TDE = time-dependent effect
In short: (§1)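 Killed 3, 8 and 24 h post-dose under 2.5% isoflurane. Pituitary and thyroid snap-frozen; liver, heart, soleus, spleen and kidney freeze-clamped. mRNA by quantitative real-time PCR, expressed as fold-change vs vehicle.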

Rattus norvegicus [18] = assay: Toxicity in Sprague-Dawley rat assessed as suppression of thyroid hormone axis measured by decrease in TSH-beta mRNA level at 3 mg/kg/day, po for 7 days relative to control; format: organism-based; parameters: route oral; conditions: in vivo, 168 h
Rattus norvegicus [19] = assay: Toxicity in Sprague-Dawley rat assessed as suppression of thyroid hormone axis measured by decrease in total 3,5,3',5'-tetraiodo-L-thyronine level at 300 mg/kg/day, po for 7 days; format: organism-based; parameters: route oral; conditions: in vivo, 168 h
Rattus norvegicus [20] = assay: Effect on body weight in Sprague-Dawley rat at 650 ug/kg/day, sc after 8 days; format: functional
Rattus norvegicus [21] = assay: Effect on type 1 iodothyronine deiodinase mRNA expression in po dosed Sprague-Dawley rat liver; format: functional, organism-based; conditions: TDE = time-dependent effect; in short: as §1
Rattus norvegicus [22] = assay: Toxicity in Sprague-Dawley rat assessed as suppression of thyroid hormone axis measured by decrease in total […]-L-thyronine level at 1000 mg/kg/day, po for 7 days; format: organism-based; parameters: route oral; conditions: in vivo, 168 h
Rattus norvegicus [23] = assay: Effect on malic enzyme mRNA expression in po dosed Sprague-Dawley rat liver; format: functional, organism-based; conditions: TDE = time-dependent effect; in short: as §1
Rattus norvegicus [24] = assay: Effect on type 1 iodothyronine deiodinase mRNA expression in po dosed Sprague-Dawley rat heart; format: functional, organism-based; conditions: TDE = time-dependent effect; in short: as §1
Rattus norvegicus [25] = assay: Toxic cardiac effect on Sprague-Dawley rat assessed as increase in heart rate at >= 0.065 mg/kg/day, po for 7 days; format: toxicity, organism-based; parameters: route oral; conditions: in vivo, 168 h
In short: (§2)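 Male SD rats (n = 6 per group) dosed daily by oral gavage for 7 days; vehicle group included. On day 7, rats anesthetized with isoflurane; catheter-tip transducer inserted into left ventricle via right carotid artery. LV pressure, LV dP/dt and heart rate (lead I ECG) recorded digitally. Systolic/diastolic aortic pressure taken by retracting catheter into proximal aorta.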

Rattus norvegicus [26] = assay: Toxicity in Sprague-Dawley rat assessed as suppression of thyroid hormone axis measured by decrease in serum TSH level at 3 mg/kg/day, po for 7 days relative to control; format: organism-based; parameters: route oral; conditions: in vivo, 168 h
Rattus norvegicus [27] = assay: Toxic cardiac effect on Sprague-Dawley rat assessed as increase in systolic aortic pressure at >= 0.065 mg/kg/day, po for 7 days; format: toxicity, organism-based; parameters: route oral; conditions: in vivo, 168 h; in short: as §2
Rattus norvegicus [28] = assay: Toxicity in Sprague-Dawley rat assessed as suppression of thyroid hormone axis measured by decrease in TSH-beta mRNA level at 30 mg/kg/day, po for 7 days relative to control; format: organism-based; parameters: route oral; conditions: in vivo, 168 h
Rattus norvegicus [29] = assay: Effect on type 1 iodothyronine deiodinase mRNA expression in po dosed Sprague-Dawley rat spleen; format: functional, organism-based; conditions: TDE = time-dependent effect; in short: as §1
Rattus norvegicus [30] = assay: Toxic cardiac effect on Sprague-Dawley rat assessed as increase in first derivative of left ventricular pressure at >= 0.065 mg/kg/day, po for 7 days; format: toxicity, organism-based, Heart left ventricle; parameters: route oral; conditions: in vivo, 168 h; in short: as §2
Mus musculus [31] = assay: Decrease in cholesterol level in wild-type C57BL/6 mouse at 5 mg/kg/day once daily for 7 days; format: functional, organism-based
Rattus norvegicus [32] = assay: Toxicity in Sprague-Dawley rat assessed as suppression of thyroid hormone axis measured by decrease in serum TSH level at 300 mg/kg/day, po for 7 days relative to control; format: organism-based; parameters: route oral; conditions: in vivo, 168 h
Mus musculus [33] = assay: Decrease in cholesterol level in LDLR deficient C57BL/6 mouse at 5 mg/kg/day once daily for 7 days; format: functional, organism-based
Rattus norvegicus [34] = assay: Toxicity in Sprague-Dawley rat assessed as suppression of thyroid hormone axis measured by decrease in total […]-L-thyronine level at 3 mg/kg/day, po for 7 days; format: organism-based; parameters: route oral; conditions: in vivo, 168 h
Rattus norvegicus [35] = assay: Toxicity in Sprague-Dawley rat assessed as suppression of thyroid hormone axis measured by decrease in total 3,5,3',5'-tetraiodo-L-thyronine level at 30 mg/kg/day, po for 7 days; format: organism-based; parameters: route oral; conditions: in vivo, 168 h
Rattus norvegicus [36] = assay: Effect on plasma insulin level in Sprague-Dawley rat at 650 ug/kg/day, sc after 8 days; format: functional
Mus musculus [37] = assay: Decrease in cholesterol level in wild-type C57BL/6 mouse at 0.5 mg/kg/day once daily for 7 days; format: functional, organism-based
Mus musculus [38] = assay: Effect on hepatic LDLR mRNA level in wild-type C57BL/6 mouse at 0.5 mg/kg/day once daily for 7 days; format: functional
Rattus norvegicus [39] = assay: Toxicity in Sprague-Dawley rat assessed as suppression of thyroid hormone axis measured by decrease in serum TSH level at 1000 mg/kg/day, po for 7 days relative to control; format: organism-based; parameters: route oral; conditions: in vivo, 168 h
Rattus norvegicus [40] = assay: Toxicity in Sprague-Dawley rat assessed as suppression of thyroid hormone axis measured by decrease in TSH-beta mRNA level at 300 mg/kg/day, po for 7 days relative to control; format: organism-based; parameters: route oral; conditions: in vivo, 168 h
Rattus norvegicus [41] = assay: Effect on type 1 iodothyronine deiodinase mRNA expression in po dosed Sprague-Dawley rat kidney; format: functional, organism-based; conditions: TDE = time-dependent effect; in short: as §1
Rattus norvegicus [42] = assay: Effect on type 1 iodothyronine deiodinase mRNA expression in po dosed Sprague-Dawley rat pituitary gland; format: functional, organism-based; conditions: TDE = time-dependent effect; in short: as §1
Mus musculus [43] = assay: Decrease in cholesterol level in LDLR deficient C57BL/6 mouse at 0.5 mg/kg/day once daily for 7 days; format: functional, organism-based

Compound: N[C@@H](Cc1cc(I)c(Oc2ccc(O)c(I)c2)c(I)c1)C(=O)O [LIOTHYRONINE]
- Activity (Rattus norvegicus [1]): 0.42 ng/mL
- Activity (Rattus norvegicus [2]): 25 mg/dL
- ED50 (Rattus norvegicus [3]): 0.012 mg/kg
- Activity (Rattus norvegicus [4]): 4.06 ng/mL
- Activity (Rattus norvegicus [5]): tde
- Activity (Rattus norvegicus [6]): 0.937 mM
- Activity (Rattus norvegicus [7]): 8.4 ng/mL
- Activity (Rattus norvegicus [8]): tde
- Activity (Rattus norvegicus [9]): 0.0139
- Activity (Rattus norvegicus [10]): 37.3 ng/mL
- Activity (Mus musculus [11]): 9.5%
- Activity (Rattus norvegicus [12]): tde
- Activity (Rattus norvegicus [13]): 16.2%
- Activity (Rattus norvegicus [14]): 0.081
- Activity (Rattus norvegicus [15]): tde
- Activity (Rattus norvegicus [16]): tde
- Activity (Rattus norvegicus [17]): tde
- Activity (Rattus norvegicus [18]): 0.93
- Activity (Rattus norvegicus [19]): 1.43 ng/mL
- Activity (Rattus norvegicus [20]): 4.3 g
- Activity (Rattus norvegicus [21]): tde
- Activity (Rattus norvegicus [22]): 16.45 ng/mL
- Activity (Rattus norvegicus [23]): tde
- Activity (Rattus norvegicus [24]): tde
- Activity (Rattus norvegicus [25]): Active
- Activity (Rattus norvegicus [26]): 0.57
- Activity (Rattus norvegicus [27]): Active
- Activity (Rattus norvegicus [28]): 0.14
- Activity (Rattus norvegicus [29]): tde
- Activity (Rattus norvegicus [30]): Active
- Activity (Mus musculus [31]): Active
- Activity (Rattus norvegicus [32]): 0.0031
- Activity (Mus musculus [33]): inactive
- Activity (Rattus norvegicus [34]): 0.49 ng/mL
- Activity (Rattus norvegicus [35]): 4.2 ng/mL
- Activity (Rattus norvegicus [36]): 0.334 ng/mL
- Activity (Mus musculus [37]): Active
- Activity (Mus musculus [38]): -42.4%
- Activity (Rattus norvegicus [39]): 0.001365
- Activity (Rattus norvegicus [40]): 0.0978
- Activity (Rattus norvegicus [41]): tde
- Activity (Rattus norvegicus [42]): tde
- Activity (Mus musculus [43]): inactive
